Laboratory results reported in ChEMBL document CHEMBL1147718, “Design, synthesis, antibacterial, and QSAR studies of myristic acid derivatives” (2006).
≈ marks a conversion by molar mass, not a printed value.

How the values were obtained:
Format in all cases: functional
Details in all cases: read-out: -Log MIC (converted)
Micrococcus luteus = assay: Antibacterial activity against Micrococcus luteus
Procedure, shortened: (§1)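 Serial dilution MIC in double strength nutrient broth-IP against S. aureus, M. luteus and E. coli. Derivatives dissolved in DMSO as […] stock. Activity reported as −log MIC.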

Staphylococcus aureus = assay: Antibacterial activity against Staphylococcus aureus; procedure, shortened: as §1
Escherichia coli = assay: Antibacterial activity against Escherichia coli; procedure, shortened: as §1

Row | SMILES | MIC (Micrococcus luteus) [µM] | MIC (Staphylococcus aureus) [µM] | MIC (Escherichia coli) [µM]
1 | CCCCCCCCCCCCCC(=O)N(CC)CC | 2140 (≈ 606 µg/mL) | 2630 (≈ 746 µg/mL) | 2240 (≈ 635 µg/mL)
2 | CCCCCCCCCCCCCC(=O)Nc1ccc([N+](=O)[O-])cc1 | 1740 (≈ 606 µg/mL) | 1380 (≈ 481 µg/mL) | 2750 (≈ 960 µg/mL)
3 | CCCCCCCCCCCCCC(=O)Nc1cccc([N+](=O)[O-])c1 | 3470 (≈ 1210 µg/mL) | 2750 (≈ 960 µg/mL) | 2750 (≈ 960 µg/mL)
4 | CCCCCCCCCCCCCC(=O)Nc1ccccc1 | 1950 (≈ 592 µg/mL) | 1950 (≈ 592 µg/mL) | 3160 (≈ 960 µg/mL)
5 | CCCCCCCCCCCCCC(=O)Nc1cccc(Cl)c1 | 1170 (≈ 397 µg/mL) | 1480 (≈ 500 µg/mL) | 2690 (≈ 910 µg/mL)
6 | CCCCCCCCCCCCCC(=O)Nc1ccc(Cl)cc1 | 1480 (≈ 500 µg/mL) | 1480 (≈ 500 µg/mL) | 2690 (≈ 910 µg/mL)
7 | CCCCCCCCCCCCCC(=O)Nc1ccc(OC)cc1 | 1780 (≈ 593 µg/mL) | 1510 (≈ 505 µg/mL) | 2400 (≈ 800 µg/mL)
8 | CCCCCCCCCCCCCC(=O)Nc1ccccc1OC | 1780 (≈ 593 µg/mL) | 1510 (≈ 505 µg/mL) | 2400 (≈ 800 µg/mL)
9 | CCCCCCCCCCCCCC(=O)NCCCC | 2450 (≈ 696 µg/mL) | 2140 (≈ 606 µg/mL) | 3550 (≈ 1010 µg/mL)
10 | CCCCCCCCCCCCCC(=O)NCCC | 2570 (≈ 693 µg/mL) | 2570 (≈ 693 µg/mL) | 3720 (≈ 1000 µg/mL)
11 | CCCCCCCCCCCCCC(=O)Nc1ccccc1[N+](=O)[O-] | 1740 (≈ 606 µg/mL) | 1380 (≈ 481 µg/mL) | 3470 (≈ 1210 µg/mL)
12 | CCCCCCCCCCCCCC(=O)Nc1ccccc1Cl | 1780 (≈ 601 µg/mL) | 1480 (≈ 500 µg/mL) | 2690 (≈ 910 µg/mL)
13 | CCCCCCCCCCCCCC(=O)OCc1ccccc1 [BENZYL TETRADECANOATE] | 1860 (≈ 593 µg/mL) | 1580 (≈ 505 µg/mL) | 2510 (≈ 800 µg/mL)
14 | CCCCCCCCCCCCCC(=O)OCCCC [BUTYL TETRADECANOATE] | 4370 (≈ 1240 µg/mL) | 2630 (≈ 748 µg/mL) | 3550 (≈ 1010 µg/mL)
15 | O=C(O)c1cn(C2CC2)c2cc(N3CCNCC3)c(F)cc2c1=O [CIPROFLOXACIN] | 468 (≈ 155 µg/mL) | 468 (≈ 155 µg/mL) | 468 (≈ 155 µg/mL)
16 | CCCCCCCCCCCCCC(=O)OCC [ETHYL TETRADECANOATE] | 2450 (≈ 629 µg/mL) | 3890 (≈ 998 µg/mL) | 2450 (≈ 629 µg/mL)
17 | CCCCCCCCCCCCCC(=O)OCCCCCCC [HEPTYL TETRADECANOATE] | 1510 (≈ 494 µg/mL) | 1230 (≈ 402 µg/mL) | 2450 (≈ 802 µg/mL)
18 | CCCCCCCCCCCCCC(=O)OCCCCCC [HEXYL TETRADECANOATE] | 1290 (≈ 403 µg/mL) | 1580 (≈ 495 µg/mL) | 2570 (≈ 803 µg/mL)
19 | CCCCCCCCCCCCCC(=O)OCC(C)C [ISOBUTYL TETRADECANOATE] | 1740 (≈ 494 µg/mL) | 1740 (≈ 494 µg/mL) | 3160 (≈ 900 µg/mL)
20 | CCCCCCCCCCCCCC(=O)OCCC(C)C [ISOPENTYL TETRADECANOATE] | 2000 (≈ 596 µg/mL) | 1660 (≈ 495 µg/mL) | 3020 (≈ 901 µg/mL)
21 | CCCCCCCCCCCCCC(=O)OC(C)C [ISOPROPYL MYRISTATE] | 2240 (≈ 605 µg/mL) | 2240 (≈ 605 µg/mL) | 3720 (≈ 1000 µg/mL)
22 | CCCCCCCCCCCCCC(=O)OC [METHYL TETRADECANOATE] | 5130 (≈ 1240 µg/mL) | 4170 (≈ 1010 µg/mL) | 4170 (≈ 1010 µg/mL)
23 | CCCCCCCCCCCCCC(=O)O [MYRISTIC ACID] | 3310 (≈ 756 µg/mL) | 3310 (≈ 756 µg/mL) | 5500 (≈ 1260 µg/mL)
24 | CCCCCCCCCCCCCC(=O)OCCCCCCCC [OCTYL TETRADECANOATE] | 1170 (≈ 400 µg/mL) | 1170 (≈ 400 µg/mL) | 2340 (≈ 798 µg/mL)
25 | CCCCCCCCCCCCCC(=O)OCCCCC [PENTYL TETRADECANOATE] | 2000 (≈ 596 µg/mL) | 2000 (≈ 596 µg/mL) | 3020 (≈ 901 µg/mL)
26 | CCCCCCCCCCCCCC(=O)OCCC [PROPYL TETRADECANOATE] | 2340 (≈ 634 µg/mL) | 2340 (≈ 634 µg/mL) | 4570 (≈ 1240 µg/mL)
27 | CCCCCCCCCCCCCC(N)=O [TETRADECANAMIDE] | 5130 (≈ 1170 µg/mL) | 2570 (≈ 584 µg/mL) | 3090 (≈ 703 µg/mL)
28 | CCCCCCCCCCCCCC(=O)NN [TETRADECANEHYDRAZIDE] | 5130 (≈ 1240 µg/mL) | 4170 (≈ 1010 µg/mL) | 4170 (≈ 1010 µg/mL)
